Test results: ChEMBL document CHEMBL3286116, “Synthesis, biological evaluation and structure-activity correlation study of a series of imidazol-based compounds as Candida albicans inhibitors” (Eur J Med Chem, 2014)
≈ marks a conversion by molar mass, not a printed value.

Tests used:
Type in all cases: functional
Candida albicans [1] = assay: Antifungal activity against Candida albicans ATCC 3153 after 48 hrs by CLSI broth microdilution method; conditions: ATCC 3153, 48 h
Outline: (§1)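 Yeast CLSI broth microdilution (M27-A3). Compounds dissolved in DMSO at 100× the top test concentration, then diluted as serial two-fold dilutions in RPMI 1640 to final 0.125–64. Inoculum was 1.0–1.5 × 10^3 cells mL−1, incubated at 35 °C and read for growth at 48 h. MIC is the lowest concentration giving ≥50% growth inhibition versus growth control. Reported as the median of five replicates and as the geometric mean.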

Candida parapsilosis [2] = assay: Antifungal activity against Candida parapsilosis DSM 11224 after 48 hrs by CLSI broth microdilution method; conditions: Lodderomyces parapsilosis, DSM 11224, 48 h; outline: as §1
Candida albicans [3] = assay: Antifungal activity against Candida albicans PMC 1042R after 48 hrs by CLSI broth microdilution method; outline: as §1
Nannizzia gypsea [4] = assay: Antifungal activity against Microsporum gypseum DSM 3824 after 72 hrs by CLSI broth microdilution method; conditions: DSM 3824, 72 h
Outline: (§2)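 Dermatophytes tested by CLSI broth microdilution for filamentous fungi (M38-A2). Serial two-fold dilutions of DMSO-dissolved compound in RPMI 1640, final 0.125–64. Inoculum was 0.4–5 × 10^4 CFU mL−1, incubated at 35 °C and read at 72 h. MIC80 is the lowest concentration giving ≥80% growth inhibition versus growth control. Median of five replicates, plus geometric mean.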

Nakaseomyces glabratus [5] = assay: Ratio of fluconazole MIC to compound MIC for Candida glabrata PMC 0852R after 48 hrs by CLSI broth microdilution method
[6] = test system: Trichophyton mentagrophytes; assay: Antifungal activity against Trichophyton mentagrophytes PMC 6531 after 72 hrs by CLSI broth microdilution method; conditions: PMC 6531, 72 h; outline: as §2
Nakaseomyces glabratus [7] = assay: Antifungal activity against Candida glabrata PMC 0850R after 48 hrs by CLSI broth microdilution method; outline: as §1
Candida albicans [8] = assay: Antifungal activity against Candida albicans ATCC 20891 after 48 hrs by CLSI broth microdilution method; conditions: ATCC 20891, 48 h; outline: as §1
Cryptococcus neoformans [9] = assay: Antifungal activity against Cryptococcus neoformans PMC 2103 after 72 hrs by CLSI broth microdilution method; conditions: PMC 2103, 72 h
Outline: (§3)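 Cryptococcus neoformans tested by CLSI broth microdilution in RPMI 1640, with serial two-fold dilutions from DMSO stocks at 100× the top concentration, final 0.125–64. Inoculum was 1.0–1.5 × 10^3 cells mL−1 at 35 °C, with growth read at 72 h. MIC is the lowest concentration with ≥50% growth inhibition versus control. Median of five replicates, plus geometric mean.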

[10] = test system: Trichophyton mentagrophytes; assay: Antifungal activity against Trichophyton mentagrophytes PMC 6552 after 72 hrs by CLSI broth microdilution method; conditions: PMC 6552, 72 h; outline: as §2
Cryptococcus neoformans [11] = assay: Antifungal activity against Cryptococcus neoformans PMC 2111 after 72 hrs by CLSI broth microdilution method; conditions: PMC 2111, 72 h; outline: as §3
Cryptococcus neoformans [12] = assay: Antifungal activity against Cryptococcus neoformans PMC 2107 after 72 hrs by CLSI broth microdilution method; conditions: PMC 2107, 72 h; outline: as §3
Candida albicans [13] = assay: Antifungal activity against Candida albicans PMC 1041R after 48 hrs by CLSI broth microdilution method; outline: as §1
Candida albicans [14] = assay: Ratio of fluconazole MIC to compound MIC for Candida albicans PMC 1040R after 48 hrs by CLSI broth microdilution method
Cryptococcus neoformans [15] = assay: Antifungal activity against Cryptococcus neoformans PMC 2115 after 72 hrs by CLSI broth microdilution method; conditions: PMC 2115, 72 h; outline: as §3
Candida albicans [16] = assay: Antifungal activity against Candida albicans ATCC 10261 after 48 hrs by CLSI broth microdilution method; conditions: ATCC 10261, 48 h; outline: as §1
Candida tropicalis [17] = assay: Antifungal activity against Candida tropicalis PMC 0910 after 48 hrs by CLSI broth microdilution method; conditions: PMC 0910, 48 h; outline: as §1
Candida albicans [18] = assay: Antifungal activity against Candida albicans PMC 1040R after 48 hrs by CLSI broth microdilution method; outline: as §1
Candida albicans [19] = assay: Antifungal activity against Candida albicans ATCC 90028 after 48 hrs by CLSI broth microdilution method; conditions: ATCC 90028, 48 h; outline: as §1
[20] = test system: Trichophyton mentagrophytes; assay: Antifungal activity against Trichophyton mentagrophytes DSM 4870 after 72 hrs by CLSI broth microdilution method; conditions: DSM 4870, 72 h; outline: as §2
Cryptococcus neoformans [21] = assay: Antifungal activity against Cryptococcus neoformans PMC 2136 after 72 hrs by CLSI broth microdilution method; conditions: PMC 2136, 72 h; outline: as §3
Cryptococcus neoformans [22] = assay: Antifungal activity against Cryptococcus neoformans PMC 2102 after 72 hrs by CLSI broth microdilution method; conditions: PMC 2102, 72 h; outline: as §3
Pichia kudriavzevii [23] = assay: Antifungal activity against Candida krusei PMC 0613 after 48 hrs by CLSI broth microdilution method; conditions: PMC 0613, 48 h; outline: as §1
Cryptococcus neoformans [24] = assay: Antifungal activity against Cryptococcus neoformans PMC 2123 after 72 hrs by CLSI broth microdilution method; conditions: PMC 2123, 72 h; outline: as §3
[25] = test system: Trichophyton mentagrophytes; assay: Antifungal activity against Trichophyton mentagrophytes PMC 6515 after 72 hrs by CLSI broth microdilution method; conditions: PMC 6515, 72 h; outline: as §2
Nakaseomyces glabratus [26] = assay: Antifungal activity against Candida glabrata PMC 0853R after 48 hrs by CLSI broth microdilution method; outline: as §1
Nakaseomyces glabratus [27] = assay: Ratio of fluconazole MIC to compound MIC for Candida glabrata PMC 0853R after 48 hrs by CLSI broth microdilution method
Nakaseomyces glabratus [28] = assay: Antifungal activity against Candida glabrata PMC 0851R after 48 hrs by CLSI broth microdilution method; outline: as §1
Candida albicans [29] = assay: Ratio of fluconazole MIC to compound MIC for Candida albicans PMC 1042R after 48 hrs by CLSI broth microdilution method
[30] = test system: Trichophyton mentagrophytes; assay: Antifungal activity against Trichophyton mentagrophytes PMC 6509 after 72 hrs by CLSI broth microdilution method; conditions: PMC 6509, 72 h; outline: as §2
Nakaseomyces glabratus [31] = assay: Antifungal activity against Candida glabrata PMC 0807 after 48 hrs by CLSI broth microdilution method; conditions: PMC 0807, 48 h; outline: as §1
Nakaseomyces glabratus [32] = assay: Ratio of fluconazole MIC to compound MIC for Candida glabrata PMC 0851R after 48 hrs by CLSI broth microdilution method
Nakaseomyces glabratus [33] = assay: Antifungal activity against Candida glabrata PMC 0805 after 48 hrs by CLSI broth microdilution method; conditions: PMC 0805, 48 h; outline: as §1
Candida albicans [34] = assay: Antifungal activity against Candida albicans ATCC 24433 after 48 hrs by CLSI broth microdilution method; conditions: ATCC 24433, 48 h; outline: as §1
[35] = test system: Trichophyton mentagrophytes; assay: Antifungal activity against Trichophyton mentagrophytes PMC 6503 after 72 hrs by CLSI broth microdilution method; conditions: PMC 6503, 72 h; outline: as §2
Nakaseomyces glabratus [36] = assay: Antifungal activity against Candida glabrata PMC 0852R after 48 hrs by CLSI broth microdilution method; outline: as §1
Candida albicans [37] = assay: Antifungal activity against Candida albicans ATCC 10231 after 48 hrs by CLSI broth microdilution method; conditions: ATCC 10231, 48 h; outline: as §1
Pichia kudriavzevii [38] = assay: Antifungal activity against Candida krusei DSM 6128 after 48 hrs by CLSI broth microdilution method; conditions: DSM 6128, 48 h; outline: as §1
Candida parapsilosis [39] = assay: Antifungal activity against Candida parapsilosis ATCC 22019 after 48 hrs by CLSI broth microdilution method; conditions: Lodderomyces parapsilosis, ATCC 22019, 48 h; outline: as §1
Nakaseomyces glabratus [40] = assay: Ratio of fluconazole MIC to compound MIC for Candida glabrata PMC 0850R after 48 hrs by CLSI broth microdilution method
Cryptococcus neoformans [41] = assay: Antifungal activity against Cryptococcus neoformans DSM 11959 after 72 hrs by CLSI broth microdilution method; conditions: DSM 11959, 72 h; outline: as §3
Candida albicans [42] = assay: Antifungal activity against Candida albicans ATCC 76615 after 48 hrs by CLSI broth microdilution method; conditions: ATCC 76615, 48 h; outline: as §1
Nannizzia gypsea [43] = assay: Antifungal activity against Microsporum gypseum PMC 7303 after 72 hrs by CLSI broth microdilution method; conditions: PMC 7303, 72 h; outline: as §2
Nannizzia gypsea [44] = assay: Antifungal activity against Microsporum gypseum PMC 7331 after 72 hrs by CLSI broth microdilution method; conditions: PMC 7331, 72 h; outline: as §2
Candida albicans [45] = assay: Ratio of fluconazole MIC to compound MIC for Candida albicans PMC 1041R after 48 hrs by CLSI broth microdilution method
Candida albicans [46] = assay: Antifungal activity against Candida albicans PMC 1011 after 48 hrs by CLSI broth microdilution method; conditions: PMC 1011, 48 h; outline: as §1
Candida tropicalis [47] = assay: Antifungal activity against Candida tropicalis DSM 11953 after 48 hrs by CLSI broth microdilution method; conditions: DSM 11953, 48 h; outline: as §1

MIC50 (Candida albicans [1]): 0.25 µg/mL (≈ 0.561 µM)
MIC50 (Candida parapsilosis [2]): 0.5 µg/mL (≈ 1.12 µM)
MIC50 (Candida albicans [3]): 1 µg/mL (≈ 2.25 µM)
MIC80 (Nannizzia gypsea [4]): 8 µg/mL (≈ 18 µM)
MIC80 [6]: 8 µg/mL (≈ 18 µM)
MIC50 (Nakaseomyces glabratus [7]): 4 µg/mL (≈ 8.98 µM)
MIC50 (Candida albicans [8]): 0.25 µg/mL (≈ 0.561 µM)
MIC50 (Cryptococcus neoformans [9]): 4 µg/mL (≈ 8.98 µM)
MIC80 [10]: 1 µg/mL (≈ 2.25 µM)
MIC50 (Cryptococcus neoformans [11]): 2 µg/mL (≈ 4.49 µM)
MIC50 (Cryptococcus neoformans [12]): 2 µg/mL (≈ 4.49 µM)
MIC50 (Candida albicans [13]): 4 µg/mL (≈ 8.98 µM)
MIC50 (Cryptococcus neoformans [15]): 4 µg/mL (≈ 8.98 µM)
MIC50 (Candida albicans [16]): 0.5 µg/mL (≈ 1.12 µM)
MIC50 (Candida tropicalis [17]): 2 µg/mL (≈ 4.49 µM)
MIC50 (Candida albicans [18]): 32 µg/mL (≈ 71.9 µM)
MIC50 (Candida albicans [19]): 0.125 µg/mL (≈ 0.281 µM)
MIC80 [20]: 16 µg/mL (≈ 35.9 µM)
MIC50 (Cryptococcus neoformans [21]): 4 µg/mL (≈ 8.98 µM)
MIC50 (Cryptococcus neoformans [22]): 4 µg/mL (≈ 8.98 µM)
MIC50 (Pichia kudriavzevii [23]): 0.5 µg/mL (≈ 1.12 µM)
MIC50 (Cryptococcus neoformans [24]): 4 µg/mL (≈ 8.98 µM)
MIC80 [25]: 4 µg/mL (≈ 8.98 µM)
MIC50 (Nakaseomyces glabratus [26]): 4 µg/mL (≈ 8.98 µM)
MIC50 (Nakaseomyces glabratus [28]): 8 µg/mL (≈ 18 µM)
MIC80 [30]: 8 µg/mL (≈ 18 µM)
MIC50 (Nakaseomyces glabratus [31]): 4 µg/mL (≈ 8.98 µM)
MIC50 (Nakaseomyces glabratus [33]): 0.5 µg/mL (≈ 1.12 µM)
MIC50 (Candida albicans [34]): 0.25 µg/mL (≈ 0.561 µM)
MIC80 [35]: 2 µg/mL (≈ 4.49 µM)
MIC50 (Nakaseomyces glabratus [36]): 4 µg/mL (≈ 8.98 µM)
MIC50 (Candida albicans [37]): 0.5 µg/mL (≈ 1.12 µM)
MIC50 (Pichia kudriavzevii [38]): 4 µg/mL (≈ 8.98 µM)
MIC50 (Candida parapsilosis [39]): 0.5 µg/mL (≈ 1.12 µM)
MIC50 (Cryptococcus neoformans [41]): 4 µg/mL (≈ 8.98 µM)
MIC50 (Candida albicans [42]): 0.5 µg/mL (≈ 1.12 µM)
MIC80 (Nannizzia gypsea [43]): 1 µg/mL (≈ 2.25 µM)
MIC80 (Nannizzia gypsea [44]): 1 µg/mL (≈ 2.25 µM)
MIC50 (Candida albicans [46]): 0.125 µg/mL (≈ 0.281 µM)
MIC50 (Candida tropicalis [47]): 4 µg/mL (≈ 8.98 µM)
SMILES: O=C(O[C@H](Cn1ccnc1)c1ccc(Cl)cc1)N1CCN(c2ccc(Cl)cc2)CC1
Ratio (Nakaseomyces glabratus [5]): 10
Ratio (Candida albicans [14]): 10
Ratio (Nakaseomyces glabratus [27]): 10
Ratio (Candida albicans [29]): 10
Ratio (Nakaseomyces glabratus [32]): 10
Ratio (Nakaseomyces glabratus [40]): 10
Ratio (Candida albicans [45]): 10
